11 compounds from ChEMBL document CHEMBL1126900, “Transformation of heterocyclic reversible monoamine oxidase-B inactivators into irreversible inactivators by N-methylation” (J Med Chem, 1993) can be followed below.

This experiment concerns the target T1, Amine oxidase [flavin-containing] B (Bos taurus, UniProt P56560).
T1 sequence (P56560 whole entry): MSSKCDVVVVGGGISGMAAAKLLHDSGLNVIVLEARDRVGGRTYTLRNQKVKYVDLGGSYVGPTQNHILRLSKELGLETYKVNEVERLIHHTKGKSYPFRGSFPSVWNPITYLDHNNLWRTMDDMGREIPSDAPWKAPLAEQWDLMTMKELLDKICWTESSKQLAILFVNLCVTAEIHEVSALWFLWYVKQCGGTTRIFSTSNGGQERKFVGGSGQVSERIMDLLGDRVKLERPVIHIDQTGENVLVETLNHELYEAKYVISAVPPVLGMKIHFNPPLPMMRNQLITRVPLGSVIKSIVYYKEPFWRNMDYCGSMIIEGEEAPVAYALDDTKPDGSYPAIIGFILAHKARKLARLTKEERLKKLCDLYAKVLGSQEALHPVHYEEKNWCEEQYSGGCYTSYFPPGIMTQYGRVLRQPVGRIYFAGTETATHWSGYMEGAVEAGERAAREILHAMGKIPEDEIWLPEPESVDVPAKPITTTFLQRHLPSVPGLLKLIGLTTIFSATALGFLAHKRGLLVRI
Description: Kinetic constant for inactivation of MAO B from replot of half-lives of inactivation. Conditions: for kinact: cattle. The method in brief:
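Bovine liver MAO-B (specific activity 4–6 units/mg) preincubated at 25 °C with inactivator hydrochloride at various concentrations, or none (control), in 100 mM potassium phosphate pH 7.40 with 2.0 mM glutathione. Aliquots taken periodically and assayed with 0.50 mM cinnamylamine in 100 mM Tris pH 9.0, 25 °C. Activity corrected against control. KI and kinact obtained by Kitz–Wilson replot of inactivation half-lives.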

`NCC1CN(c2ccc(OCc3cccc(Cl)c3)cc2)C(=O)O1` (stereo unspecified): the Ki came out at 0.067 mM and the kinact is 0.00233 s⁻¹.

On to `COc1ccc(N2CC(CN(C)C)CC2=O)cc1` (stereo unspecified), for which the Ki turned out to be 300 mM and the kinact is 5.83e-05 s⁻¹.

With `COc1ccc([C@H]2C[C@@H](CN(C)C)OC2=O)cc1`, the Ki was 200 mM and the kinact is 0.000283 s⁻¹.

Take `CNCC1CN(c2ccc(OC)cc2)C(=O)O1` (stereo unspecified): the Ki was determined as 4.7 mM and the kinact is 3.17e-05 s⁻¹.

Take `COc1ccc(N2CC(CN)OC2=O)cc1` (stereo unspecified): the kinact was 1.33e-05 s⁻¹.

In the case of `CNCC1CC(=O)N(c2ccc(OC)cc2)C1` (stereo unspecified), the Ki is 50 mM and the kinact is 5.83e-05 s⁻¹.

For the compound `COc1ccc(N2CC(CN(C)C)OC2=O)cc1` (stereo unspecified), the Ki turned out to be 13.3 mM and the kinact was 5e-05 s⁻¹.

Turning to `COc1ccc(N2CC(CN)CC2=O)cc1` (stereo unspecified), the Ki came out at 6.7 mM and the kinact is 1.12e-05 s⁻¹.

Consider `CNCC1CN(c2ccc(OCc3cccc(Cl)c3)cc2)C(=O)O1` (stereo unspecified), for which the Ki turned out to be 0.2 mM and the kinact is 0.000417 s⁻¹.

On to `COc1ccc(C2CC(CN)OC2=O)cc1` (stereo unspecified), for which the Ki stood at 6.7 mM and the kinact was 7.33e-05 s⁻¹.

For the compound `CN(C)CC1CN(c2ccc(OCc3cccc(Cl)c3)cc2)C(=O)O1` (stereo unspecified), the Ki stood at 0.5 mM and the kinact was 0.00137 s⁻¹.

By kinact is commonly meant the rate constant of inactivation at saturating inhibitor.
